In ChEMBL document CHEMBL1154098, “Synthesis, characterization and in vitro antimicrobial activity of novel 2-thioxo-4-thiazolidinones and 4,4'-bis(2-thioxo-4-thiazolidinone-3-yl)diphenylsulfones” (2009):

What was measured:
[1] = system: Staphylococcus aureus; assay: Antibacterial activity against Staphylococcus aureus NCTC 7447 at 1 mg/mL […] by agar diffusion assay; format: functional; details: read-out: DIZ
[2] = system: Penicillium chrysogenum; assay: Antifungal activity against Penicillium chrysogenum Thom AUCC 530 at 1 mg/mL after 48 hrs by agar diffusion assay; format: functional; details: Thom AUCC 530, 48 h, read-out: DIZ
Method in brief: (§1)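 Fungi were grown on Czapek's–Dox agar and assayed by agar diffusion. Test solution was 1 mg mL-1 in DMF, with DMF as negative control. After 48 h incubation, the inhibition zone diameter was measured in mm.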

[3] = system: Aspergillus ochraceus; assay: Antifungal activity against Aspergillus ochraceus Wilhelm AUCC 230 at 1 mg/mL after 48 hrs by agar diffusion assay; format: functional; details: Wilhelm AUCC 230, 48 h, read-out: DIZ; method in brief: as §1
[4] = system: Serratia marcescens; assay: Antibacterial activity against Serratia marcescens IMRU 70 at 1 mg/mL […] by agar diffusion assay; format: functional; details: read-out: DIZ
[5] = system: Bacillus cereus; assay: Antibacterial activity against Bacillus cereus ATCC 14579 at 1 mg/mL […] by agar diffusion assay; format: functional; details: read-out: DIZ
[6] = system: Proteus mirabilis; assay: Antibacterial activity against Proteus mirabilis NCT 289 at 1 mg/mL […] by agar diffusion assay; format: functional; details: read-out: DIZ
[7] = system: Bacillus cereus; assay: Antibacterial activity against Bacillus cereus ATCC 14579 after 24 hrs by agar diffusion assay; format: functional; details: ATCC 14579, 24 h
[8] = system: Aspergillus ochraceus; assay: Antifungal activity against Aspergillus ochraceus Wilhelm AUCC 230 at 30 ug/mL after 48 hrs by agar diffusion assay; format: functional, organism-based
[9] = system: Penicillium chrysogenum; assay: Antifungal activity against Penicillium chrysogenum Thom AUCC 530 at 30 ug/mL after 48 hrs by agar diffusion assay; format: functional, organism-based
Method in brief: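 Agar-diffusion assay on Czapek's–Dox agar inoculated with the fungal culture. Test solutions were 1 mg mL-1 in DMF, with DMF as the negative control and Mycostatine (30 µg mL-1) as the reference drug. Plates were incubated for 48 h, and the inhibition zone diameter was measured in mm.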

[10] = system: Penicillium chrysogenum; assay: Antifungal activity against Penicillium chrysogenum Thom AUCC 530 at 25 ug/mL after 24 hrs by agar diffusion assay; format: functional; details: Thom AUCC 530, 24 h, read-out: DIZ
[11] = system: Proteus mirabilis; assay: Antibacterial activity against Proteus mirabilis NCT 289 at 25 ug/mL […] by agar diffusion assay; format: functional; details: read-out: DIZ
[12] = system: Bacillus cereus; assay: Antibacterial activity against Bacillus cereus ATCC 14579 at 25 ug/mL […] by agar diffusion assay; format: functional; details: read-out: DIZ
[13] = system: Serratia marcescens; assay: Antibacterial activity against Serratia marcescens IMRU 70 at 25 ug/mL […] by agar diffusion assay; format: functional; details: read-out: DIZ
[14] = system: Aspergillus ochraceus; assay: Antifungal activity against Aspergillus ochraceus Wilhelm AUCC 230 at 25 ug/mL after 24 hrs by agar diffusion assay; format: functional; details: Wilhelm AUCC 230, 24 h, read-out: DIZ
[15] = system: Staphylococcus aureus; assay: Antibacterial activity against Staphylococcus aureus NCTC 7447 at 25 ug/mL […] by agar diffusion assay; format: functional; details: read-out: DIZ
[16] = system: Penicillium chrysogenum; assay: Antifungal activity against Penicillium chrysogenum Thom AUCC 530 after 48 hrs by agar diffusion assay; format: functional; details: Thom AUCC 530, 48 h

Compound	zone of inhibition at 1000 µg/mL [1]	zone of inhibition at 1000 µg/mL [2]	zone of inhibition at 1000 µg/mL [3]	zone of inhibition at 1000 µg/mL [4]	zone of inhibition at 1000 µg/mL [5]	zone of inhibition at 1000 µg/mL [6]	MIC [7]	inhibition zone (IZ) [8]	inhibition zone (IZ) [9]	zone of inhibition at 25 µg/mL [10]	zone of inhibition at 25 µg/mL [11]	zone of inhibition at 25 µg/mL [12]	zone of inhibition at 25 µg/mL [13]	zone of inhibition at 25 µg/mL [14]	zone of inhibition at 25 µg/mL [15]	MIC [16]
COc1ccc(/C=C2/SC(=S)N(c3ccc(S(N)(=O)=O)cc3)C2=O)cc1	27 mm	17 mm	19 mm	15 mm	10 mm	19 mm										
Cc1ccc(/C=C2/SC(=S)N(c3ccc(S(N)(=O)=O)cc3)C2=O)cc1	14 mm	10 mm	14 mm	18 mm	34 mm	17 mm	< 50 µg/mL									
NYSTATIN								40 mm	43 mm							
CC1(C)S[C@@H]2[C@H](NC(=O)[C@H](N)c3ccccc3)C(=O)N2[C@H]1C(=O)O [AMPICILLIN]										16 mm	40 mm	43 mm	40 mm	10 mm	40 mm	
N#CC(C#N)=C1SC(=S)N(c2ccc(S(N)(=O)=O)cc2)C1=O	15 mm	14 mm	14 mm	24 mm	32 mm	18 mm	< 50 µg/mL									
O=C1CSC(=S)N1c1ccc(S(=O)(=O)c2ccc(N3C(=O)CSC3=S)cc2)cc1	15 mm	12 mm	26 mm	10 mm	13 mm	24 mm										
CN(C)/C=N/S(=O)(=O)c1ccc(N2C(=O)/C(=C\N(C)C)SC2=S)cc1	16 mm	16 mm	16 mm	12 mm	15 mm	20 mm										
O=C1CSC(=S)N1c1ccc(S(=O)(=O)Nc2ncccn2)cc1	18 mm	35 mm	15 mm	22 mm	16 mm	19 mm										< 50 µg/mL
COc1ccc(/C=C2\SC(=S)N(c3ccc(S(=O)(=O)c4ccc(N5C(=O)/C(=C/c6ccc(OC)cc6)SC5=S)cc4)cc3)C2=O)cc1	17 mm	11 mm	11 mm	13 mm	16 mm	25 mm										
NS(=O)(=O)c1ccc(N2C(=O)/C(=C\c3ccc(/C=C4/SC(=S)N(c5ccc(S(N)(=O)=O)cc5)C4=O)cc3)SC2=S)cc1	13 mm	15 mm	16 mm	19 mm	33 mm	22 mm	< 50 µg/mL									
NS(=O)(=O)c1ccc(N2C(=O)CSC2=S)cc1	28 mm	16 mm	18 mm	20 mm	13 mm	24 mm										
CCO/C=C1/SC(=S)N(c2ccc(S(N)(=O)=O)cc2)C1=O	25 mm	18 mm	12 mm	23 mm	12 mm	23 mm										
